# Measurements taken from PMC11439923 (Scientific Reports, 2024).
# Experiments:
# [1] = system: HNSCC cell lines (FaDu, Cal-27, and Ca9-22); assay: Cell viability assay; type: cell-based, human; settings: Cal-27 and FaDu; 1 µM single agent; 48 and 72 h; MTT
# Method in brief: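 Seeded 8 × 10^3 cells/well in 10% FBS medium: MEM for Ca9-22; high-glucose DMEM for FaDu, Cal-27, HaCaT; DMEM/F12 for HK-2. Grown 24 h at 37 °C, 5% CO2, then dosed 24, 48 or 72 h: derivatives 0.001–20 µM, parent glycoside and platinum reference 0.01–50 µM. MTT 0.5 mg/ml 4 h, formazan dissolved in DMSO, A570. IC50 by nonlinear regression. Triplicate, ≥3 independent experiments.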
# FaDu spheroids = assay: Three-dimensional culture, spheroid live/dead staining; type: cell-based, human; settings: 50 µM cisplatin, 72 h
# Method in brief: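 FaDu seeded 500 cells/well in U-bottom ultralow-attachment plates, spheroids formed over 72 h at 37 °C, 5% CO2. Spheroids exposed 72 h to a concentration series of test compound or platinum reference. Stained 1 h with Hoechst 33342 (live) and ethidium homodimer-1 (dead), imaged by high-content system. Read-out: Hoechst/EthD-1 mean fluorescence intensity ratio. One-way ANOVA with Tukey's test.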
# healthy mice = settings: cited from earlier work
# V-ATPase activity = assay: LysoTracker Red staining; type: cell-based, human; settings: Cal-27 and FaDu; 0.1 µM; 24 h
# Method in brief: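 Cal-27 and FaDu plated 8 × 10^3 cells/well in black 96-well plates for 24 h. Treated 24 h with test compound (0.1, 1, 2 µM) or 0.1 µM bafilomycin A1. LysoTracker 2 h, immediate fixation in 4% paraformaldehyde 20 min, DAPI 30 min at room temperature. Lysosomal fluorescence intensity quantified by high-content imaging.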
# cathepsin D (CTSD) = assay: Western blot of cathepsin D; type: cell-based, human; settings: 36 h, ECDD-S18 0.1, 1, 2 µM, bafilomycin A1 0.1 µM, vs DMSO
# Method in brief: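 Cal-27 or FaDu seeded 5 × 10^5 cells per 60 mm dish for 24 h, treated 36 h with test compound (0.1, 1, 2 µM), 0.1 µM bafilomycin A1 or DMSO. RIPA lysates run on SDS-PAGE, transferred to PVDF, blocked in 5% milk 1 h. Probed overnight at 4 °C for pro/mature cathepsin D, N-cadherin, GAPDH; HRP secondary, ECL on film. Densitometry normalised to GAPDH, fold change versus untreated.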
# CTSD mRNA = assay: Quantitative RT-PCR of CTSD; type: cell-based, human; settings: 36 h, ECDD-S18 0.1, 1, 2 µM, bafilomycin A1 0.1 µM, vs DMSO
# [2] = system: E-cadherin mRNA and protein; assay: E-cadherin expression; type: cell-based, human; settings: Cal-27 and FaDu; 36 h; ECDD-S18 0.1, 1, 2 µM, bafilomycin A1 0.1 µM
Structure (SMILES),cell viability [1],Live/dead cell ratio (Hoechst 33342 to EthD-1) (FaDu spheroids),WBC and RBC levels (healthy mice),body weight loss (healthy mice),LysoTracker red fluorescence intensity relative to DMSO control (V-ATPase activity),protein expression of mature CTSD (cathepsin D (CTSD); Cal-27),protein expression of mature CTSD (cathepsin D (CTSD); FaDu),mRNA expression of CTSD (CTSD mRNA; Cal-27),mRNA expression of CTSD (CTSD mRNA; FaDu),expression of E-cadherin mRNA and protein [2]
N.N.[Cl][Pt][Cl] [Cisplatin],slight suppression,significantly reduced,marked decrease,30–40%,,,,,,
CO/C1=C\C(C)=C\[C@@H](C)[C@@H](O)[C@@H](C)C/C(C)=C/C=C/[C@H](OC)[C@@H]([C@@H](C)[C@@H](O)[C@H](C)[C@@]2(O)C[C@@H](O)[C@H](C)[C@@H](C(C)C)O2)OC1=O [bafilomycin A1],,,,,significantly decreased,downregulated,downregulated,significantly decreased,significantly decreased,no effect
